Results: ChEMBL document CHEMBL4346709, “Design and Optimization Leading to an Orally Active TTK Protein Kinase Inhibitor with Robust Single Agent Efficacy” (J Med Chem, 2019)
Calls of active or inactive are those of the source. The rule behind the calls is not given here.

Assays:
[1] = molecular target: T1, Dual specificity protein kinase TTK (Homo sapiens, UniProt P33981); test: Inhibition of TTK autophosphorylation in human CAL51 cells by radioimmuno-precipitation assay; format: cell-based
T1 sequence (P33981 whole entry): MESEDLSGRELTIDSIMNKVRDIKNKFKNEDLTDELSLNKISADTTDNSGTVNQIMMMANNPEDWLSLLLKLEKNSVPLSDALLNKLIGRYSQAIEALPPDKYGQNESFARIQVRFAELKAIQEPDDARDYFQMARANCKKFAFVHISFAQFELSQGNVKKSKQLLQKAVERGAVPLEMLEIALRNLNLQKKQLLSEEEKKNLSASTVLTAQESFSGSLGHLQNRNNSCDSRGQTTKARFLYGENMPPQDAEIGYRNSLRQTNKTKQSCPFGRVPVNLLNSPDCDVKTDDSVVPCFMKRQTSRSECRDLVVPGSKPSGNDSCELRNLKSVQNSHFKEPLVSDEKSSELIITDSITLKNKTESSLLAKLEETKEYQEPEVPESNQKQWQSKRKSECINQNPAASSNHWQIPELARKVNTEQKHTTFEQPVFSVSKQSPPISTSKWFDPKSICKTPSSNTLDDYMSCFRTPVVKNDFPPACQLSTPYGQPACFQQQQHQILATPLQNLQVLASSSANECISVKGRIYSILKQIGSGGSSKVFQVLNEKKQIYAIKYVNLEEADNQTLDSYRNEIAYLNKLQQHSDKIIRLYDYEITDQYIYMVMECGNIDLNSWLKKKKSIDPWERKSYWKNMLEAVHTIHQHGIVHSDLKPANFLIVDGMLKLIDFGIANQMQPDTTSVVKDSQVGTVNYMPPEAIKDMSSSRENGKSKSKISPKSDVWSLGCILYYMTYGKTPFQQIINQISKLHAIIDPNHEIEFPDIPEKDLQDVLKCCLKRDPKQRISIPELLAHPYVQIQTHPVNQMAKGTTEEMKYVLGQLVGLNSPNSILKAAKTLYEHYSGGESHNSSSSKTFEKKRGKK

CAL-51 = test: Antitumor activity against human CAL51 cells xenografted in po dosed CB17 SCID mouse assessed as tumor growth inhibition administered every seven days for 16 days and measured twice per week up to 31 days by caliper method; format: functional, organism-based
Outline: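 Female CB17 SCID mice, 6-8 weeks old, inoculated subcutaneously with 2×10^6 CAL-51 cells. Oral dosing once weekly (QW) at 30-120 mg/kg, or 30 mg/kg BID QW, for 16 days, against vehicle control. Tumour long and short axes measured twice weekly by digital caliper; volume = width² × length/2. Values are TGI; data are mean ± SEM.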

LRRK2 G2019S mutant = LRRK2 G2019S mutant (Homo sapiens, UniProt Q5S007, G2019S); test: Inhibition of recombinant human GST-tagged LRRK2 G2019S mutant catalytic domain (970 to 2527 residues) expressed in baculovirus expression system at 3 uM using LRRKtide as substrate measured after 1 hr by Alexa-fluor-647 ADP tracer-based ADAPTA assay relative to control; conditions: probe LRRKtide
Outline: (§1)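 Kinase selectivity panel: single-point assessment at 3 µM, n=1.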

[2] = Cmax in rat at 10 mg/kg, po; format: ADME, organism-based; set-up: dose 10 mg/kg, route oral; conditions: in vivo
Outline: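 Rat oral PK at 10 mg/kg. Compound is given as a solution in CMCT (0.5% CMC/0.25% tween-80) or formulated in 5% TPGS, 10% captisol, 50 mM citrate buffer. Cmax and AUC are recorded.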

[3] = molecular target: T2, Leukocyte tyrosine kinase receptor (Homo sapiens, UniProt P29376); test: Inhibition of recombinant human GST-tagged LTK cytoplasmic domain (450 to 864 residues) expressed in baculovirus expression system at 3 uM by Z'-LYTE assay relative to control; outline: as §1
[4] = AUC in CB17 SCID mouse at 30 mg/kg, po; format: ADME, organism-based; conditions: in vivo
Outline: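 Oral PK in SCID mice at 30 mg/kg. Compound is formulated either in CMCT (0.5% CMC/0.25% tween-80) or in 5% TPGS, 10% captisol, 50 mM citrate buffer, depending on compound. Cmax and AUC are measured.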

Homo sapiens [5] = species: Homo sapiens; test: Selectivity ratio of IC50 for recombinant human GST-tagged LRRK2 catalytic domain (970 to 2527 residues) expressed in baculovirus expression system to IC50 for inhibition of Kinase Tracer 236 binding to recombinant human full-length GST-tagged TTk expressed in baculovirus expression system
[6] = molecular target: T2, Leukocyte tyrosine kinase receptor; test: Inhibition of recombinant human GST-tagged LTK cytoplasmic domain (450 to 864 residues) expressed in baculovirus expression system by Z'-LYTE assay
[7] = Toxicity in CB17 SCID mouse xenografted with human CAL51 cells assessed as loss of body weight at 30 to 120 mg/kg, po administered every seven days for 16 days and measured up to 31 days; format: organism-based; conditions: in vivo
Outline: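 Female CB17 SCID mice bearing subcutaneous CAL-51 xenografts (2×10^6 cells). Oral dosing once weekly at 30-120 mg/kg, or 30 mg/kg BID once weekly, for 16 days. Body weight loss tracked alongside tumour measurements, against vehicle.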

Mus musculus = test: Inhibition of mitosis in human CAL51 cells xenografted in CB17 SCID mouse assessed reduction in pHH3 ser10 level at 30 mg/kg, po administered as single dose measured after 1 hr by MSD electrochemiluminescent immunoassay; format: functional, organism-based
Outline: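 CB17 SCID mice bearing CAL-51 tumours of 300-500 mm3 given compound orally. At preset time points the mice were euthanised and the tumours dissected and snap-frozen in liquid nitrogen. pHH3 Ser10 or cleaved caspase measured by MSD electrochemiluminescent immunoassay kit. Data are mean ± SEM.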

[8] = molecular target: Mitogen-activated protein kinase 8 (Homo sapiens, UniProt P45983); test: Inhibition of recombinant human full length His-tagged JNK1 expressed in baculovirus expression system at 3 uM by Z'-LYTE assay relative to control; outline: as §1
Homo sapiens [9] = species: Homo sapiens; test: Selectivity ratio of IC50 for recombinant human full length His-tagged JNK1 expressed in baculovirus expression system to IC50 for inhibition of Kinase Tracer 236 binding to recombinant human full-length GST-tagged TTk expressed in baculovirus expression system

T2 sequence (P29376 whole entry, the tested form may be a part): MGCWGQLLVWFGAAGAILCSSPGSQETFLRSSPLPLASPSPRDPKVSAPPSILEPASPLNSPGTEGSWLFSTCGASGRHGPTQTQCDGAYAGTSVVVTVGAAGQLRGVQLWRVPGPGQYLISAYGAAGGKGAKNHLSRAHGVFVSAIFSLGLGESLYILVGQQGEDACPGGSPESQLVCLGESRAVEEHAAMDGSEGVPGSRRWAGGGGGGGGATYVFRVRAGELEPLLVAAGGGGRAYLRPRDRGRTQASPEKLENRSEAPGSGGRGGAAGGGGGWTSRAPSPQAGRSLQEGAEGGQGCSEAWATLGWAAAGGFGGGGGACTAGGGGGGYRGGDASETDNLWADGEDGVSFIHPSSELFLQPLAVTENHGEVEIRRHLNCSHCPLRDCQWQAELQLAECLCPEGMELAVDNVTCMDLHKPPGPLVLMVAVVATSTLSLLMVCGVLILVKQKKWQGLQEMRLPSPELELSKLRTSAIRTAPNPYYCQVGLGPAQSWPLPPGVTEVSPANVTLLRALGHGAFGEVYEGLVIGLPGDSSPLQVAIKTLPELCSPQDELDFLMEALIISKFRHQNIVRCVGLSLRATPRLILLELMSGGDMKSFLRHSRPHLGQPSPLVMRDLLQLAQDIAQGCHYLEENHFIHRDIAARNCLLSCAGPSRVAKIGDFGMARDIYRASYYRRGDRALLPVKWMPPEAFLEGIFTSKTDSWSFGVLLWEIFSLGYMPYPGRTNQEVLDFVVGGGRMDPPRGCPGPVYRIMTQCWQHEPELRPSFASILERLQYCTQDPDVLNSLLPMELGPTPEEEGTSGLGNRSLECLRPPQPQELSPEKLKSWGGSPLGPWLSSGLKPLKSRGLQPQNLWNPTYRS
Sequence of Mitogen-activated protein kinase 8 (P45983 whole entry): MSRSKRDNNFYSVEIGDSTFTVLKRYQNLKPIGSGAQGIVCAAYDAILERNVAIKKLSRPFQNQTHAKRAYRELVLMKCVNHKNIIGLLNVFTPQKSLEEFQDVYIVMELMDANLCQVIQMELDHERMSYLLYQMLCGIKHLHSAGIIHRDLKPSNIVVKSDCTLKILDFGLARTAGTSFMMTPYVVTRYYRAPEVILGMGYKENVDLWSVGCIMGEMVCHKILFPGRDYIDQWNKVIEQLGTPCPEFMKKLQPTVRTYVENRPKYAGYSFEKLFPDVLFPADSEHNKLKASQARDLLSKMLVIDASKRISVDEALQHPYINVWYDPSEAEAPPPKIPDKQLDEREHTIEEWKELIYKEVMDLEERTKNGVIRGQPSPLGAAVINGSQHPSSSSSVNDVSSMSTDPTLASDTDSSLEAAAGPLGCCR
Sequence of LRRK2 G2019S mutant (Q5S007 whole entry G2019S, the tested form may be a part): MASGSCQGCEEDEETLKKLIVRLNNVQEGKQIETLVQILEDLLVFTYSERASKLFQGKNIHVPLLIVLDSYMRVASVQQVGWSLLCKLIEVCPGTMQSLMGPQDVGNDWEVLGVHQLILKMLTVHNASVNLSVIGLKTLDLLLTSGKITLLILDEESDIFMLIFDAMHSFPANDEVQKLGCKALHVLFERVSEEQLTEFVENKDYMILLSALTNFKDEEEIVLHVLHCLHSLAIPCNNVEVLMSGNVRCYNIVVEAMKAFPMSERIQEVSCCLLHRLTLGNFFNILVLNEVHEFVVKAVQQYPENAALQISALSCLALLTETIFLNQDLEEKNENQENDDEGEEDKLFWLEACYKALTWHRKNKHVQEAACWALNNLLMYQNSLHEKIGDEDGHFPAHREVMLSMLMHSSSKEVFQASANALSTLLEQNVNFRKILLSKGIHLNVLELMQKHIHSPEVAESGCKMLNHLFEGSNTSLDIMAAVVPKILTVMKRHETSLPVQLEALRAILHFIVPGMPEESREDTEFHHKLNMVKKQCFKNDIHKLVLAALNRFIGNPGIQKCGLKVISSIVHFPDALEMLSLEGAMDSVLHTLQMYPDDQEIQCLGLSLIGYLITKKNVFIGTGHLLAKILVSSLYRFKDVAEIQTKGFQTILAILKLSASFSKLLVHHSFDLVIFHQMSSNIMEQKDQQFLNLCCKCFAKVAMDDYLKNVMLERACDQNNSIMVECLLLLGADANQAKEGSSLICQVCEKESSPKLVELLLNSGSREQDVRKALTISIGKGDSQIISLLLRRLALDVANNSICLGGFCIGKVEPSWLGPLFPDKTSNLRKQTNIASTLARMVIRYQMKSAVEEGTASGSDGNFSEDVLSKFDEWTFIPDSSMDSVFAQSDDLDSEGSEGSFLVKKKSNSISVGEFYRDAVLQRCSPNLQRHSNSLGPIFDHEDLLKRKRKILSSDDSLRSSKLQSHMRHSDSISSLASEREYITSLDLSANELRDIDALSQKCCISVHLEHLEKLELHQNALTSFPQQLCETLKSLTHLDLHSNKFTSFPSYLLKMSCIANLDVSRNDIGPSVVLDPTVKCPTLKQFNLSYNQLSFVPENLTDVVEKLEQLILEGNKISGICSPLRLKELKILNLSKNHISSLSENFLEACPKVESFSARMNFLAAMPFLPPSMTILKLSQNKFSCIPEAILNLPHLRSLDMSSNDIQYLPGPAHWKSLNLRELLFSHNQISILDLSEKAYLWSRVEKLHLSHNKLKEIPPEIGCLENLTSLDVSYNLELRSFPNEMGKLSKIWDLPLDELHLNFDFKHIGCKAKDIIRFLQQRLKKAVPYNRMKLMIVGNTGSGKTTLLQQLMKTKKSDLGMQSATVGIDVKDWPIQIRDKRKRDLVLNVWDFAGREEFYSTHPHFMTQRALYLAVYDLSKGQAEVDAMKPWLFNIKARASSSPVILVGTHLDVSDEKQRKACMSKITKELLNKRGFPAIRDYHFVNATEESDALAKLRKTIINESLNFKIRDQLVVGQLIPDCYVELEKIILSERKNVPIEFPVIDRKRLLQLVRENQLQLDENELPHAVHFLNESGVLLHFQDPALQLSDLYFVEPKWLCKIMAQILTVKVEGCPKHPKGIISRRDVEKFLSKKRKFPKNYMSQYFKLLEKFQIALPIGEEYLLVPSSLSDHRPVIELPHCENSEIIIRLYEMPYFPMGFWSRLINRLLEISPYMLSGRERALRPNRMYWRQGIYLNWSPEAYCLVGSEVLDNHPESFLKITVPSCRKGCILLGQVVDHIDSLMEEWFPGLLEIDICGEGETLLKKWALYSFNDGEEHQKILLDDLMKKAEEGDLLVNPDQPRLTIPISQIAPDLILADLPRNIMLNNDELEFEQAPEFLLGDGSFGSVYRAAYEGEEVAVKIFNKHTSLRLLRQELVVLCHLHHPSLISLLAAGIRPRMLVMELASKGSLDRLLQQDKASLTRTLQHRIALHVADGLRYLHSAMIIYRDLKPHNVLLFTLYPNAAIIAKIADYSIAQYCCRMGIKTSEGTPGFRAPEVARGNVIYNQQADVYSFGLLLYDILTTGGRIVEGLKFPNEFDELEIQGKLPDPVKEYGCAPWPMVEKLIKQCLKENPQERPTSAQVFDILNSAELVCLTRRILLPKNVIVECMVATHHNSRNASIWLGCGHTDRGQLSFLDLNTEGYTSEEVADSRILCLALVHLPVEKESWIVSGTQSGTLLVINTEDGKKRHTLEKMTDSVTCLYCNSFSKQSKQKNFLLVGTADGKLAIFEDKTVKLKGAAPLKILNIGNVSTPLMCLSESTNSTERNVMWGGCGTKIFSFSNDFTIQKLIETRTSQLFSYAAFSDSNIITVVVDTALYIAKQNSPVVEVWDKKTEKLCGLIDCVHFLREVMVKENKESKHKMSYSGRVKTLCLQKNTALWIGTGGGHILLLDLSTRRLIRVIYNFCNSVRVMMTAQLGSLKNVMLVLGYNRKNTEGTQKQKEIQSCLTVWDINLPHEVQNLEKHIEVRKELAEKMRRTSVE

## C[C@@H](Oc1cc(C(=O)N(C)C)ccc1Nc1nc(O[C@H]2CC[C@@](C)(O)CC2)c2c(Cl)c[nH]c2n1)C(F)(F)F
[1]
  IC50: 9 nM
CAL-51
  TGI: Dose-dependent effect
LRRK2 G2019S mutant
  inhibition at 1 h, 3 µM: > 80%
[2]
  Cmax: 4.35 µM
[3]
  inhibition: > 80%
[4]
  AUC: 22.5 µM·h
Homo sapiens [5]
  Ratio IC50: < 100
[6]
  IC50: 0.567 nM
[7]
  Activity: Non-Toxic
Mus musculus
  inhibition: Active
[8]
  inhibition: > 80%
Homo sapiens [9]
  Ratio IC50: < 100
